Assay results taken from ChEMBL document CHEMBL2157982, “Synthesis and structure-activity relationships of 8-substituted-2-aryl-5-alkylaminoquinolines: Potent, orally active corticotropin-releasing factor-1 receptor antagonists” (Bioorg Med Chem, 2012).
In brackets after ≈: the same amount, converted by molar mass. Activity calls are given as the source filed them. No cut-off for these calls is given here.

What was measured:
[1] = molecular target: T1, Corticotropin-releasing factor receptor 1 (Homo sapiens, UniProt P34998); assay: Displacement of [125I]-CRF from human CRF1 receptor expressed in HEK293 cells after 2 hrs by scintillation counting; type: cell-based
T1 sequence (P34998 whole entry): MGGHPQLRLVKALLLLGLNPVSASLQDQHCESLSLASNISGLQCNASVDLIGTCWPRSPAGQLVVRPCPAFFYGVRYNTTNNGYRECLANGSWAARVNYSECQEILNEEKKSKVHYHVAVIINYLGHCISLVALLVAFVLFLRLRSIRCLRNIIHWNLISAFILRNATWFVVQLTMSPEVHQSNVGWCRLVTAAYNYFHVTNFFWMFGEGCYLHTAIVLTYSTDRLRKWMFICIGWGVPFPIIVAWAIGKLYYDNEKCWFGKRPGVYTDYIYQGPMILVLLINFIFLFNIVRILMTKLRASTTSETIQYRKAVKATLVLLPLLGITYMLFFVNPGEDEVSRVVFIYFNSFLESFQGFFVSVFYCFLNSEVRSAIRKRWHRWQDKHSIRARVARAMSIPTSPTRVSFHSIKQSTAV
Outline: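 Scintillation proximity assay using HEK293/human CRF1 membranes (5 µg/well), WGA-coated SPA beads (1 mg/well) and 0.1 nM [125I] human/rat CRF. Buffer: PBS-type salts, 10 mM MgCl2, 2 mM EGTA, 1.5% BSA, protease inhibitors, pH 7.0. Incubated over 2 h at room temperature, then centrifuged and counted. Nonspecific binding defined with 0.4 µM sauvagine. IC50 from concentration-response curve of % total specific binding.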

[2] = molecular target: T1, Corticotropin-releasing factor receptor 1; assay: Antagonist activity at human CRF1 receptor expressed in HEK293 cells assessed as inhibition of CRF-induced intracellular cAMP production preincubated for 30 mins before CRF addition measured after 30 mins by enzyme immunoassay; type: functional, cell-based
[3] = Aqueous solubility of the compound in Dulbecco's phosphate-buffered saline at pH 7.4 by high-throughput HPLC method; type: physicochemical
Outline: (§1)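 A 10 mM DMSO stock of compound was diluted 1:100 into buffer in a filter plate and shaken 15 min at room temperature, then filtered. Filtrate analysed by reverse-phase HPLC-UV against an external DMSO standard. Buffers: pH 1.2 HCl/NaCl; pH 5 and 9 Britton–Robinson (acetate/phosphate/borate with KCl, NaOH-adjusted); pH 7.4 Dulbecco's PBS.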

[4] = Solubility of the compound in Britton-Robinson buffer at pH 9 by high-throughput HPLC method; type: physicochemical; outline: as §1
[5] = Dissociation constant, pKa of the compound; type: physicochemical
[6] = Solubility of the compound in HCl/NaCl at pH 1.2 by high-throughput HPLC method; type: physicochemical; conditions: HCl/NaCl solution; outline: as §1
[7] = Solubility of the compound in Britton-Robinson buffer at pH 5 by high-throughput HPLC method; type: physicochemical; outline: as §1
[8] = Half life in Fischer 344 rat at 3 mg/kg, iv; type: ADME, organism-based; set-up: dose 3 mg/kg, route intravenous; conditions: in vivo
Outline: (§2)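 Fasted F344 rats (n = 3 per dose, 189.4–205.9 g) received 3 mg/kg iv in 5% EtOH-0.02 mol/L HCl/5% glucose, or 10 mg/kg po in 5% DMSO/5% Cremophor EL/HCl/water. Blood sampled at 0.083 h (iv only), then 0.25–8 h. Brain taken 1 h after po dosing and homogenized. Samples protein-precipitated with imipramine internal standard and quantified by LC–MS/MS (ESI+). Mean ± SEM.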

[9] = test system: Mus musculus; assay: Anxiolytic activity in po dosed BALB/c mouse assessed as increase in time spent on illuminated box administered 60 mins before test measured for 5 mins by light-dark test; type: functional, organism-based
Outline: (§3)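 Male BALB/c mice, n = 10/group, dosed orally 1 h before test. Animals were habituated to 10 lx for at least 2 h (room at 150 lx) and placed in the dark compartment at start. Observed for 5 min, scoring time in the illuminated box and number of tunnel crossings. Mean ± S.E.M., Dunnett test versus vehicle.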

[10] = Tmax in Fischer 344 rat at 10 mg/kg, po; type: ADME, organism-based; set-up: dose 10 mg/kg, route oral; conditions: in vivo; outline: as §2
[11] = test system: Rattus norvegicus; assay: Inhibition of CRF-induced ACTH release in Fischer 344 rat plasma at 30 mg/kg, po administered 60 mins before CRF challenge by RIA; type: functional, organism-based; set-up: dose 30 mg/kg
Outline: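 Male Fischer 344 rats (152–177 g) dosed orally 1 h before subcutaneous CRF at 10 µg/kg; controls got vehicle 5% DMSO/5% Cremophor/90% saline. Trunk blood taken 30 min after CRF into EDTA and spun. Plasma ACTH measured in duplicate by immunoradiometric kit against ACTH standard curve. n = 5–6 rats; mean ± S.E.M.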

[12] = Oral bioavailability in Fischer 344 rat at 10 mg/kg; type: ADME, organism-based; conditions: in vivo; outline: as §2
[13] = test system: Rattus norvegicus; assay: AUC (infinity) in Fischer 344 rat at 10 mg/kg, po; type: ADME, organism-based, Plasma; set-up: time infinity, dose 10 mg/kg, route oral; conditions: in vivo
Outline: (§4)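 Fasted F344 rats (n = 3 per dose, 189.4–205.9 g). iv: 3 mg kg−1 given as 3 mg mL−1 in 5% ethanol-0.02 mol L−1 HCl/5% glucose. p.o.: 10 mg kg−1 given as 2 mg mL−1 in 5% DMSO/5% Cremophor EL/equivalent HCl/H2O. Blood sampled at 0.083 h (iv only), then 0.25, 0.5, 1, 2, 4, 6 and 8 h. Plasma extracted with MeOH/MeCN containing imipramine internal standard and measured by positive-ESI LC–MS/MS. Results given as mean ± SEM.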

[14] = Cmax in Fischer 344 rat at 10 mg/kg, po; type: ADME, organism-based; set-up: dose 10 mg/kg, route oral; conditions: in vivo; outline: as §2
[15] = Total blood clearance in Fischer 344 rat at 3 mg/kg, iv; type: ADME, organism-based; set-up: dose 3 mg/kg, route intravenous; conditions: whole blood; outline: as §2
[16] = Ratio of drug level in brain to plasma in Fischer 344 rat at 10 mg/kg, po after 1 hr; type: ADME, organism-based; set-up: dose 10 mg/kg, route oral; conditions: brain and plasma, read-out: BPR; outline: as §2
[17] = Volume of distribution at steady state in Fischer 344 rat at 3 mg/kg, iv; type: ADME, organism-based; set-up: dose 3 mg/kg, route intravenous; conditions: in vivo, read-out: Vdss; outline: as §2
[18] = test system: Rattus norvegicus; assay: AUC (infinity) in Fischer 344 rat at 3 mg/kg, iv; type: ADME, organism-based, Plasma; set-up: time infinity, dose 3 mg/kg, route intravenous; conditions: in vivo; outline: as §4
[19] = test system: Mus musculus; assay: Anxiolytic activity in po dosed BALB/c mouse assessed as increase in number of tunnel crossings administered 60 mins before test measured for 5 mins by light-dark test; type: functional, organism-based; outline: as §3
[20] = test system: Mus musculus; assay: Anxiolytic activity in BALB/c mouse assessed as increase in time spent on illuminated box at 30 mg/kg, po administered 60 mins before test measured for 5 mins by light-dark test; type: functional, organism-based; set-up: dose 30 mg/kg; outline: as §3
[21] = test system: Mus musculus; assay: Anxiolytic activity in po dosed BALB/c mouse assessed as increase in number of tunnel crossings at 30 mg/kg, po administered 60 mins before test measured for 5 mins by light-dark test; type: functional, organism-based; set-up: dose 30 mg/kg; outline: as §3

Compound	IC50 [1]	IC50 [2]	solubility [3]	further results
CCN(CCOC)c1ccc(C)c2nc(-c3c(OC)cc(COC)cc3OC)c(C)cc12	–	–	7.2 µM (≈ 3.16 µg/mL)	–
CCN(CC)c1ccc(C)c2nc(-c3c(OC)cc(COC)cc3OC)ccc12	–	–	< 0.2 µM	–
COCCN(CC(C)C)c1ccc(OC)c2nc(-c3c(OC)cc(COC)cc3OC)c(C)cc12	156 nM	65 nM	8.7 µM (≈ 4.2 µg/mL)	–
CCN(CC)c1ccc(F)c2nc(-c3c(OC)cc(COC)cc3OC)c(C)cc12	226 nM	67 nM	10.5 µM (≈ 4.33 µg/mL)	–
CCN(CC)c1ccc(Cl)c2nc(-c3c(OC)cc(COC)cc3OC)c(C)cc12	62 nM	28 nM	< 0.2 µM	–
CCN(CC)c1ccc(C)c2nc(-c3c(OC)cc(COC)cc3OC)c(C)cc12	–	–	1.7 µM (≈ 0.695 µg/mL)	solubility [4]: 2 µM (≈ 0.817 µg/mL); pKa [5]: 5.86; solubility [6]: > 100 µM; solubility [7]: 22 µM (≈ 8.99 µg/mL)
CCN(CC)c1ccc(OC)c2nc(-c3c(OC)cc(COC)cc3OC)c(Cl)cc12	144 nM	57 nM	1.9 µM (≈ 0.845 µg/mL)	–
CCN(CC)c1ccc(OC)c2nc(-c3c(OC)cc(C#N)cc3OC)c(C)cc12	132 nM	63 nM	11 µM (≈ 4.46 µg/mL)	–
CCN(CC)c1ccc(OC)c2nc(-c3c(OC)cc(COC)cc3OC)ccc12	202 nM	332 nM	38.2 µM (≈ 15.7 µg/mL)	–
CCN(CC)c1ccc(COC)c2nc(-c3c(OC)cc(COC)cc3OC)c(C)cc12	> 1000 nM	–	2.9 µM (≈ 1.27 µg/mL)	–
CCN(CC)c1ccc(OC)c2nc(-c3c(OC)cc(C)cc3OC)c(C)cc12	99 nM	43 nM	17.3 µM (≈ 6.83 µg/mL)	–
CCCN(CCC)c1ccc(C)c2nc(-c3c(OC)cc(COC)cc3OC)c(C)cc12	–	–	2 µM (≈ 0.873 µg/mL)	–
CCCN(CCC)c1ccc(OC)c2nc(-c3c(OC)cc(COC)cc3OC)c(C)cc12	105 nM	99 nM	< 0.2 µM	–
CCN(CC)c1ccc(C)c2nc(-c3c(OC)cc(COC)cc3OC)c(Cl)cc12	–	–	< 0.2 µM	–
CCN(CC)c1ccc(OC)c2nc(-c3c(Cl)cc(COC)cc3OC)c(C)cc12	67 nM	22 nM	3.7 µM (≈ 1.59 µg/mL)	Activity [9]: Dose-dependent effect; Activity [20]: Active; Activity [21]: Active; Activity [19]: Dose-dependent effect

Second part, led by results:

IC50 [1]	IC50 [2]	solubility [3]	Compound	further results
108 nM	32 nM	12.1 µM (≈ 5.31 µg/mL)	CCc1cc2c(N(CC)CC)ccc(OC)c2nc1-c1c(OC)cc(COC)cc1OC	–
288 nM	259 nM	< 0.2 µM	CCN(CC)c1ccc(C(F)(F)F)c2nc(-c3c(OC)cc(COC)cc3OC)c(C)cc12	–
–	–	< 0.2 µM	CCN(CC)c1ccc(C)c2nc(-c3c(OC)cc(COC)cc3OC)c(F)cc12	–
414 nM	–	< 0.2 µM	CCN(CC)c1ccc(C(F)F)c2nc(-c3c(OC)cc(COC)cc3OC)c(C)cc12	–
102 nM	36 nM	3.2 µM (≈ 1.34 µg/mL)	CCN(CC)c1ccc(C#N)c2nc(-c3c(OC)cc(COC)cc3OC)c(C)cc12	solubility [4]: 4.2 µM (≈ 1.76 µg/mL); pKa [5]: < 3; solubility [6]: > 100 µM; solubility [7]: 2.1 µM (≈ 0.881 µg/mL)
118 nM	75 nM	4.6 µM (≈ 1.97 µg/mL)	CCN(CC)c1ccc(OC)c2nc(-c3c(OC)cc(COC)cc3OC)c(F)cc12	–
110 nM	91 nM	74 µM (≈ 31.4 µg/mL)	CCN(CC)c1ccc(OC)c2nc(-c3c(OC)cc(COC)cc3OC)c(C)cc12	half-life [8]: 1.73 h; solubility [4]: 71 µM (≈ 30.1 µg/mL); Activity [9]: Dose-dependent effect; Tmax [10]: 0.5 h; Activity [11]: Active; bioavailability [12]: 16.4%; AUC [13]: 0.845 µg/mL/h; pKa [5]: 6.01; Cmax [14]: 305 ng/mL; clearance [15]: 44 mL/min/kg; Kp at 1 h [16]: 0.61; Vd [17]: 2.15 L/kg; solubility [6]: > 100 µM; AUC [18]: 1.542 µg/mL/h; Activity [19]: Dose-dependent effect; solubility [7]: 98.2 µM (≈ 41.7 µg/mL)
392 nM	–	89.4 µM (≈ 40.6 µg/mL)	CCN(CCOC)c1ccc(OC)c2nc(-c3c(OC)cc(COC)cc3OC)c(C)cc12	–
